{"data": "Assay results collected from several papers", "TRPM8": "Transient receptor potential cation channel subfamily M member 8 (TRPM8, Homo sapiens, UniProt Q7Z2W7)", "AKR1B1": "Aldo-keto reductase family 1 member B1 (AKR1B1, Homo sapiens, UniProt P15121)", "CD36": "Platelet glycoprotein 4 (CD36, Homo sapiens, UniProt P16671)", "LATS2": "Serine/threonine-protein kinase LATS2 (LATS2, Homo sapiens, UniProt Q9NRM7)", "note": "Each line is one published result; the experiments were not run side by side."}
{"SMILES": "O=C1NC(c2cccc([N+](=O)[O-])c2)=CCN1c1ccccc1O", "target": "TRPM8", "read-out": "ion current", "mode": "agonist", "method": "patch clamp", "endpoint": "EC50", "result": "0.412 µM"}
{"SMILES": "COc1cc(/C=N/NC(=S)NN=Cc2ccc(CO)o2)ccc1Oc1ccnc2cc(Cl)ccc12", "target": "AKR1B1", "read-out": "enzyme activity", "mode": "inhibitor", "method": "absorbance", "endpoint": "IC50", "result": "21.3 µM"}
{"SMILES": "N=C(N)NCC(=O)O", "target": "Sodium- and chloride-dependent taurine transporter (SLC6A6, Homo sapiens, UniProt P31641)", "read-out": "binding", "method": "MST", "endpoint": "Kd", "result": "35.8 µM"}
{"SMILES": "CNC(=O)C(C)(C(C)C)C(C)C", "target": "TRPM8", "read-out": "calcium signal", "mode": "agonist", "endpoint": "EC50", "result": "56.5 µM"}
{"SMILES": "O=C(c1ccccc1)c1ccc(OCCCn2cnc3ccccc3c2=O)cc1", "target": "CD36", "read-out": "binding", "method": "MST", "endpoint": "Kd", "result": "10 µM"}
{"SMILES": "CCCCCCCCCP(=O)(C(C)C)C(C)C", "target": "TRPM8", "read-out": "ion current", "mode": "agonist", "method": "patch clamp", "endpoint": "EC50", "result": "24.8 µM"}
{"SMILES": "Cc1cc(-c2ccnc3[nH]cc(F)c23)cc(F)c1[C@@]1(O)[C@H](C)CN(C2CCS(=O)(=O)CC2)C[C@@H]1C", "target": "LATS2", "read-out": "enzyme activity", "mode": "inhibitor", "method": "radiometric", "endpoint": "IC50", "result": "0.0055 µM"}
{"SMILES": "CCCCC(=O)Nc1ccc(-c2ccc3ncn(CCC)c(=O)c3c2)cn1", "target": "Phosphatidylinositol 5-phosphate 4-kinase type-2 gamma (PIP4K2C, Homo sapiens, UniProt Q8TBX8, del300-341)", "read-out": "binding", "method": "ITC", "endpoint": "Kd", "result": "0.123 µM"}
{"SMILES": "CCCCC1OC(=O)c2ccccc21 (stereo not drawn)", "target": "Vimentin (VIM, Homo sapiens, UniProt P08670)", "read-out": "binding", "method": "SPR", "endpoint": "Kd", "result": "3.42 µM"}
{"SMILES": "CCCCCCCCCCCCCCCC(=O)O", "target": "CD36", "read-out": "binding", "method": "SPR", "endpoint": "Kd", "result": "247 µM"}
{"SMILES": "COc1cc(/C=N/NC(=S)N/N=C/c2ccc(Br)s2)ccc1Oc1ccnc2cc(Cl)ccc12", "target": "AKR1B1", "read-out": "enzyme activity", "mode": "inhibitor", "method": "absorbance", "endpoint": "IC50", "result": "17.7 µM"}
{"SMILES": "COc1ccc(NC(=O)[C@@H]2C[C@H](C)CC[C@H]2C(C)C)cc1", "target": "TRPM8", "read-out": "ion current", "mode": "agonist", "method": "patch clamp", "endpoint": "EC50", "result": "4 µM"}
{"SMILES": "N#Cc1ccc(O[C@H]2CC[C@H](NC(=O)c3ccc(N4CCC(CN5CCN(c6cc7c(cc6F)C(=O)N(C6CCC(=O)NC6=O)C7=O)CC5)CC4)nn3)CC2)cc1Cl (stereo partly drawn)", "target": "CD36", "read-out": "binding", "method": "SPR", "endpoint": "Kd", "result": "5.9 µM"}
{"SMILES": "Cc1cc(-c2ccnc3[nH]cc(F)c23)cc(F)c1[C@@]1(O)[C@H](C)CN(C(=O)CN)C[C@@H]1C", "target": "LATS2", "read-out": "binding", "method": "TR-FRET", "endpoint": "Kd", "result": "0.00049 µM"}
{"SMILES": "COc1cc(/C=N/NC(=S)NN=Cc2ccc([N+](=O)[O-])o2)ccc1Oc1ccnc2cc(Cl)ccc12", "target": "AKR1B1", "read-out": "enzyme activity", "mode": "inhibitor", "endpoint": "Ki", "result": "4.65 µM"}
{"SMILES": "CNC(=O)c1ccccc1Nc1nc(Nc2ccc(N3CCNCC3)cc2)ncc1Cl", "target": "LATS2", "read-out": "target engagement in cells", "method": "BRET", "endpoint": "IC50", "result": "0.211 µM"}
{"SMILES": "COc1cc(/C=N/NC(=S)N/N=C\\c2ccc([N+](=O)[O-])cc2)ccc1Oc1ccnc2cc(Cl)ccc12", "target": "AKR1B1", "read-out": "enzyme activity", "mode": "inhibitor", "method": "absorbance", "endpoint": "IC50", "result": "16.6 µM"}
{"SMILES": "Cc1ccc(C(=O)Nc2ccc(S(=O)(=O)O)c3cc(S(=O)(=O)O)cc(S(=O)(=O)O)c23)cc1NC(=O)c1cccc(NC(=O)Nc2cccc(C(=O)Nc3cc(C(=O)Nc4ccc(S(=O)(=O)O)c5cc(S(=O)(=O)O)cc(S(=O)(=O)O)c45)ccc3C)c2)c1", "target": "Electrogenic aspartate/glutamate antiporter SLC25A13, mitochondrial (SLC25A13, Homo sapiens, UniProt Q9UJS0)", "read-out": "binding", "method": "ITC", "pH": "pH 6.5", "endpoint": "Kd", "result": "7.57 µM"}
